# Screening results: PubChem BioAssay, several laboratories
# Rows were chosen to be rich in hits. Some 2.1% of all compounds tested hit in one or more screens of this group.
# CXCR6 block – CXCR6 receptor inhibitors, primary screen, cell-based, beta-arrestin, luminescence, CHO-K1 PathHunter, 1536-well | C-X-C chemokine receptor type 6 (Homo sapiens), O00574 | inhibition, % at 20 µM | 360,000 tested, 0.36% active; in the data active means inhibition above about 34%, passing the limit was not always enough;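 further: antagonist mode with CXCL16 agonist at 10 nM final; 0% = 10 nM CXCL16 with DMSO and 100% = unstimulated wells without agonist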
# APJ agonist – agonists of human apelin receptor APJ, primary screen, CHO-K1 cells, PathHunter beta-arrestin, luminescence. 0% DMSO wells, 100% apelin. activation, % at 20 µM. 330,000 tested, 0.11% active. P35414. AID 2520, 2010;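 active means activation more than six SD over the plate average, tested at 20 µM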;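 further: 0% = DMSO alone and 100% = apelin-13 at 10 nM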
#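 assay system = CHO-K1 APJ beta-arrestin complementation cell line | input = cell density 1000 per well | dosing = compound 20 µM once, DMSO 1% | timing = compound 90 min 25 °C, reagent 1 h | measured by = luminescence from split beta-galactosidase complementation, Galacton Star/Emerald II substrate | read-out basis = APJ agonist activity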
# EBI2 block – EBI2 receptor antagonists, beta-arrestin recruitment, primary screen, cell-based, luminescence, 7a,25-OHC stimulation, uHTS; inhibition, % at 5 µM; 7a,25-OHC stimulated; 360,000 tested, 0.81% active; G-protein coupled receptor 183 (Homo sapiens), P32249; in the data active means inhibition above about 38%;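 further: enzyme fragment complementation signal reports receptor beta-arrestin coupling in cells; 0% = agonist plus DMSO wells and 100% = wells without agonist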
# HTR2A ag – mouse Htr2a agonists via beta-arrestin recruitment, primary screen, cell-based, luminescence. AID 624169, 2012. activation, % at 7.6 µM. 5-hydroxytryptamine receptor 2A (Mus musculus), P35363. 360,000 tested, 0.66% active. CHO-K1 mHTR2A beta-arrestin complementation; percent of 30 µM serotonin response;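 active means activation above a run cutoff, the mean activation of all tested compounds plus 3 SD, cut at about 14% in these data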;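 further: 0% = plate median of compound wells and 100% = 30 µM serotonin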
# Target sequence (P35363 whole entry, looked up): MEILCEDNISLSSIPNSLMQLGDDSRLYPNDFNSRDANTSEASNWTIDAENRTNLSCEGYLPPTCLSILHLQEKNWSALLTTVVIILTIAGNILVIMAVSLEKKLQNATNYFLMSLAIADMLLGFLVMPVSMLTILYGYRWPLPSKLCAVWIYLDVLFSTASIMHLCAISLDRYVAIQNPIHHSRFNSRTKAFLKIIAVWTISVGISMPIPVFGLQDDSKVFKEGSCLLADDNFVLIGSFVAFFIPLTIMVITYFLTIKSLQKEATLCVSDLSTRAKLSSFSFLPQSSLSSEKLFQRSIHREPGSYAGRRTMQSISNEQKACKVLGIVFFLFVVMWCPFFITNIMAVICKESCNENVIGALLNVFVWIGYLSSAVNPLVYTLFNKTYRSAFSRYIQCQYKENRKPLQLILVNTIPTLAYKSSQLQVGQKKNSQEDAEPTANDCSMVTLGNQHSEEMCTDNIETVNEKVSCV
# CCR6 antag – CCR6 receptor antagonists, primary screen, cell-based, CHO-K1, luminescence, beta-arrestin, uHTS | C-C chemokine receptor type 6 (Homo sapiens), P51684 | inhibition, % at 20 µM | CHO-K1 CCR6 PathHunter beta-arrestin, CCL20-stimulated | 340,000 tested, 0.49% active;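 active means compounds whose inhibition of the agonist-driven luminescence signal at 20 µM reaches about 50%, limit read from the data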;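 further: cells stimulated with CCL20 at 14 nM final; plate controls were DMSO with CCL20 for no effect and DMSO without agonist for full effect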
# APJ antag – antagonists of human apelin receptor APJ, primary screen, CHO-K1 cells, beta-arrestin complementation, luminescence; AID 2521, 2010; 330,000 tested, 0.32% active; inhibition, % at 20 µM;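 active means inhibition above about 40% at 20 µM, limit read from the data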;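 further: cells challenged with 10 nM apelin-13 agonist together with compound; plate controls were apelin-13 plus DMSO wells for no effect and DMSO wells lacking apelin-13 for full effect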
# EBI2 conf – EBI2 antagonist hit retest, beta-arrestin, confirmation, cell-based, single concentration, luminescence, 7a,25-OHC stimulation | shares compounds with EBI2 block | 7a,25-OHC antagonism | 2,400 tested, 29% active | inhibition, % at 5 µM;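 active means inhibition of at least 50%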
# EBI2 agonist – EBI2 agonist activity of antagonist hits, confirmation, counter-screen for EBI2 antagonist project, cell-based, single concentration, agonist mode, luminescence. shares compounds with EBI2 block. EBI2-expressing cells, 60 min; 0% vehicle, 100% 7α,25-dihydroxycholesterol control. activation, % at 5 µM. 2,400 tested, under 10 active. AID 652000, 2013;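 active means activation of at least 50%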
# bGal counter – E. coli beta-galactosidase enzyme inhibition, confirmation, counter-screen for EBI2 antagonist project, biochemical, luminescence, single concentration; inhibition, % at 5 µM; purified beta-galactosidase, luminescent Galacton Star, 15 min; 2,400 tested, 1% active; AID 652176, 2013; shares compounds with EBI2 block;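 active means replicate-average signal at least 3 plate SD below neutral wells, shown as high inhibition, flagging enzyme-inhibiting false positives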;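 further: 0% = DMSO wells with enzyme and 100% = wells lacking enzyme; higher means stronger loss of beta-gal luminescence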
# Active calls of the source: *; . = not tested or not shown.
SMILES,CXCR6 block,APJ agonist,EBI2 block,HTR2A ag,CCR6 antag,APJ antag,EBI2 conf,EBI2 agonist,bGal counter
Cc1nc(N2CCC(C)CC2)c2c(C)c(C(=O)Nc3ccccc3C(F)(F)F)sc2n1,-14,1,45*,5,-1,-19,15,0,-10
COc1ccc(C(=O)NNC(=O)CSc2nnc(C3CC3)n2C)cc1,0,1,-14,2,-5,20,.,.,.
CC(C)C[C@H]1CNC(=S)N1C[C@H]1CCCN1C[C@H](CC(C)C)N1C[C@H](Cc2ccc(O)cc2)N(CC2CCCCCC2)C1=S,8,.,60*,1,.,.,25,-1,-14
COc1cc(-c2nc(-c3ccccc3)c(-c3cccs3)[nH]2)cc(OC)c1OC,18,-3,45*,-2,7,2,16,2,4
COc1ccc([C@H]2CC(=O)C=C(c3cc(Cl)cc(Cl)c3)C2)cc1,0,-3,46*,0,13,6,19,-2,-17
Cc1cc(OC(=O)c2cccc(Cl)c2)c([N+](=O)[O-])c(=O)[nH]1,-1,-5,-3,-4,-6,3,.,.,.
C[C@@H]1[C@@H](Sc2ccccc2)CC(=O)O[C@@H]1c1ccc(-c2ccccc2)cc1,-13,7,10,1,0,-14,.,.,.
COCCOC(=O)c1c(NC(=O)CN2c3ccccc3CC2C)sc(C(N)=O)c1C (configuration not stated),-1,-1,65*,-3,10,4,31,-1,3
COc1ccc(NC(=O)c2cccc([N+](=O)[O-])c2)cc1,-7,-1,-7,1,3,-4,.,.,.
CCOc1cccc2sc(N3CCN(C(=O)c4ccc5ncsc5c4)CC3)nc12,-10,0,45*,7,4,-7,30,2,-1
FC(F)(F)c1cc(C(F)(F)F)c2ccc(N3CCN(c4ccc(Cl)cc4)CC3)nc2n1,4,-1,25,2,25,-4,.,.,.
O=C(N/N=C/c1c[nH]c2ccccc12)c1sc2ccccc2c1Cl,-5,-1,4,-6,16,11,.,.,.
Nc1ccc(CSc2ccc(Cl)cc2)c(Cl)c1,-4,.,15,-3,5,.,.,.,.
OC1CCN(c2c3c(nc4cc(-c5ccc(Cl)cc5)nn24)CCC3)CC1,10,7,44*,7,-3,-6,40,1,1
CCOc1ccc(NC(=S)NN(C)C(=S)Nc2ccc(OCC)cc2)cc1,-5,4,78*,2,7,-21,38,0,-15
CCOc1ccc(N(CC(=O)NC2CCCCC2)C(=O)CCC(=O)Nc2nccs2)cc1,5,-2,0,-2,11,5,.,.,.
Cc1cccnc1NCc1ccc(O)c2ncccc12,7,-5,56*,-5,9,6,22,0,7
O=C1CCN(Cc2ccccc2)C=C1c1ccc(Cl)cc1,5,1,66*,2,11,0,58*,-1,-10
COc1ccc(C(=O)N2CCC(C(=O)c3ccc(F)cc3)CC2)cc1,2,-6,59*,-2,-1,17,29,0,-8
O=[N+]([O-])c1cccc(N=Cc2sc3ccccc3c2O)c1,.,1,.,.,.,-17,.,.,.
